According to ChEMBL document CHEMBL1153389, “Identification of novel antibacterial peptides by chemoinformatics and machine learning” (2009):

Test system: Pseudomonas aeruginosa
Assay: Antimicrobial activity against Pseudomonas aeruginosa H1001 expressing luciferase gene assessed as ratio antimicrobial IC50 for drug to Bac2A peptide by luminescence assay
Assay type: functional
Procedure, shortened: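 Peptides are made by SPOT synthesis on cellulose, cleaved, and the spots placed in plate wells. Overnight P. aeruginosa H1001 (fliC::luxCDABE) is diluted 1:500 in 100 mM Tris-HCl pH 7.3 with 20 mM glucose and added to the wells. After 30 min, serial dilutions (8 rows) are made. Luminescence is read at 4 h. IC50 is taken from a sigmoid fit and expressed relative to Bac2A run in the same series.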

Compound | Ratio IC50
N=C(N)NCCC[C@H](NC(=O)[C@H](CCCNC(=N)N)NC(=O)[C@@H](N)CCCNC(=N)N)C(=O)N[C@@H](Cc1c[nH]c2ccccc12)C(=O)N[C@@H](Cc1c[nH]c2ccccc12)C(=O)N[C@@H](Cc1c[nH]c2ccccc12)C(=O)N[C@@H](Cc1c[nH]c2ccccc12)C(=O)N[C@@H](Cc1c[nH]c2ccccc12)C(=O)N[C@@H](Cc1c[nH]c2ccccc12)C(=O)O | 1.82
N=C(N)NCCC[C@H](NC(=O)[C@H](CCCCN)NC(=O)[C@H](CCCNC(=N)N)NC(=O)[C@@H](N)CCCNC(=N)N)C(=O)N[C@@H](Cc1c[nH]c2ccccc12)C(=O)N[C@@H](Cc1c[nH]c2ccccc12)C(=O)N[C@@H](Cc1c[nH]c2ccccc12)C(=O)N[C@@H](Cc1c[nH]c2ccccc12)C(=O)N[C@@H](Cc1c[nH]c2ccccc12)C(=O)O | 0.43
H-AFRGSRHRM-OH [AFRGSRHRM] | 11.36
H-AGGMRKRTR-OH | 25
H-AMLGGRQWR-OH | 6.75
H-ANRWGRGIR-OH | 10.8
H-ARGKSIKNR-OH | 8.35
H-ARGRWINGR-OH | 7.24
H-ASKRVGVRN-OH | 8.17
H-ATRKGYSKF-OH | 25
H-ATWIWVFRR-OH | 4.88
H-AWKIKKGRI-OH | 3.59
H-FMWVYRYKK-OH | 1.51
H-FVVMKRIVW-OH | 5.38
H-FVWQKGTNR-OH | 11.3
H-GGIRRLRWY-OH | 1.16
H-GGRGTRWHG-OH | 8.6
H-GIKWRSRRW-OH | 1.06
H-GKFYKVWVR-OH | 1.21
H-GKRVWGRGR-OH | 8.2
H-GMRRWRGKN-OH | 6.05
H-GRIGGKNVR-OH | 9.12

Compound | Ratio IC50
H-GRMRLWNGR-OH | 7.91
H-GRNGWYRIN-OH | 10.74
H-GRQISWGRT-OH | 8.04
H-GRRVMNQKR-OH | 9.83
H-GRRWGMGVR-OH | 7.75
H-GRTMNGRW-OH | 6.93
H-GSRRFGWNR-OH | 8.1
H-GSRRSVWVF-OH | 2.3
H-GVRSWSQRT-OH | 8.5
H-GVRVQRNSK-OH | 25
H-GWGGKRRNF-OH | 7.38
H-GWKILRKRK-OH | 2.74
H-GWNTMGRRW-OH | 6.32
H-HGVWGNRKR-OH | 7.95
H-HYKFQRWIK-OH | 2.79
H-IKRVKRRKR-OH | 2.93
H-IKRWWRWWR-OH | 0.23
H-IKRWWWRRW-OH | 0.22
H-IKWWWRMRI-OH | 0.39
H-ILRVISKRR-OH | 25
H-INRKRRLRW-OH | 4.25
H-IRGRIIFWV-OH | 0.44

Compound | Ratio IC50
H-IRKKRRRWT-OH | 6.59
H-IRKWRRWWK-OH | 0.41
H-IRMWVKRWR-OH | 0.61
H-IRQWWRRWW-OH | 0.5
H-IRRIVRRKI-OH | 11.15
H-IRRRKKRIK-OH | 6.42
H-IRRRKWWWW-OH | 0.21
H-IRRRWWWIV-OH | 0.23
H-IRWWKRWWR-OH | 0.21
H-IVVRVWVVR-OH | 3.5
H-IWIWRKLRW-OH | 0.46
H-IWKRWRKRL-OH | 0.33
H-IWKRWWRRW-OH | 0.24
H-KFRKRVWWW-OH | 0.3
H-KFWWWNYLK-OH | 1.81
H-KIRRKVRWG-OH | 10.55
H-KIWWWWRRR-OH | 0.21
H-KKRWLWWWR-OH | 0.3
H-KKRWVWVIR-OH | 0.35
H-KKSKQLWKR-OH | 3.23
H-KNNRRWQGR-OH | 6.45
H-KNRGRWFSH-OH | 9.79
